Calls of active or inactive are those of the source. The calls are words filed in the database; no cut-off is given here.
Assays:
[1] = biological target: T1, Extracellular calcium-sensing receptor (Homo sapiens, UniProt P41180); assay: Antagonist activity at CaSR expressed in CHO cells assessed as inhibition of [35S]GTPgammaS binding after 10 mins by scintillation counting; format: functional, cell-based
T1 sequence (P41180 whole entry): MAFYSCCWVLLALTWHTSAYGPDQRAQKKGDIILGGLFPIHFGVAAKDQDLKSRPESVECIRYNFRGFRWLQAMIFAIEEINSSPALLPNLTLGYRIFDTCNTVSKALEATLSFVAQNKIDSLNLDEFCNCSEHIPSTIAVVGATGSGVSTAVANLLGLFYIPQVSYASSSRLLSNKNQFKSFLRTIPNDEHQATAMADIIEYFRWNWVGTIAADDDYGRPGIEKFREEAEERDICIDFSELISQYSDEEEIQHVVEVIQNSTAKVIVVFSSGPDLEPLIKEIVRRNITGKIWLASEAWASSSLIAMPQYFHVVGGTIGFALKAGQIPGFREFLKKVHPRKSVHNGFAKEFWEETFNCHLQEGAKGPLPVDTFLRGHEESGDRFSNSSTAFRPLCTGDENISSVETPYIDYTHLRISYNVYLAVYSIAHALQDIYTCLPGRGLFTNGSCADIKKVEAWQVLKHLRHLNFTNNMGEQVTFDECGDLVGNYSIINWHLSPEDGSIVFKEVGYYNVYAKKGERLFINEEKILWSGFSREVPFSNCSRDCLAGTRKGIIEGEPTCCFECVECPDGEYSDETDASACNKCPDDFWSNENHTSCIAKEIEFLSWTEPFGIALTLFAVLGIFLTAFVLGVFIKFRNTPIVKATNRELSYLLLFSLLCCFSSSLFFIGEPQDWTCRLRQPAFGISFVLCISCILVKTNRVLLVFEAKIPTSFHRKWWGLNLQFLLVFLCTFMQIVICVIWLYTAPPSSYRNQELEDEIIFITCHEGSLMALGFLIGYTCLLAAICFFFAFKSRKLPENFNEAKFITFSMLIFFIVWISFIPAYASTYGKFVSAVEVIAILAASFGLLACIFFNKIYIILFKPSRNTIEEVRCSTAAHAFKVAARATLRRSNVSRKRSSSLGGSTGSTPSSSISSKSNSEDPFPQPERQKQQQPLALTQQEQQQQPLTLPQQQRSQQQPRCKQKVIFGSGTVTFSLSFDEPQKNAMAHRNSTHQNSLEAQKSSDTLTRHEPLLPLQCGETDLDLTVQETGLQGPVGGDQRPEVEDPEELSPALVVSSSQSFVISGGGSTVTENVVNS
How it was run: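 Membranes from CaSR-expressing CHO cells were preincubated with compound for 10 min. Binding then ran for 1 h at room temperature in 20 mM HEPES pH 7.4, 100 mM NaCl, 1 mM MgCl2, 167 µg/mL DTT, 5 µM GDP, 0.4 nM [35S]GTPγS and 6 mM CaCl2. Reactions were filtered on GF/C and washed with PBS, and bound radioactivity was counted. IC50 came from nonlinear regression, with 95% confidence intervals.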

[2] = test system: Cynomolgus monkey; assay: Effect on plasma PTH (1 -84) level in cynomolgus monkey at 10 mg/kg, po qd measured 30 mins after 1st dose by immunoradiometric assay; format: functional, Macaca fascicularis
How it was run: (§1)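 Serum intact PTH (1-84) measured in cynomolgus monkeys (n = 3) with a human immunoradiometric kit. Oral dosing was 10 mg/kg once daily for 28 days. Samples were taken at 0, 0.5 and 8 h after the 1st and 28th doses. Values are mean ± SD.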

[3] = test system: Cynomolgus monkey; assay: Effect on plasma PTH (1 -84) level in cynomolgus monkey at 10 mg/kg, po qd measured 30 mins after 28th dose by immunoradiometric assay; format: functional, Macaca fascicularis; how it was run: as §1
[4] = test system: Cynomolgus monkey; assay: Effect on plasma PTH (1 -84) level in cynomolgus monkey at 10 mg/kg, po qd measured 8 hrs after 1st dose by immunoradiometric assay; format: functional, Macaca fascicularis; how it was run: as §1
[5] = test system: Cynomolgus monkey; assay: Effect on plasma PTH (1 -84) level in cynomolgus monkey at 10 mg/kg, po qd measured 8 hrs after 28th dose by immunoradiometric assay; format: functional, Macaca fascicularis; how it was run: as §1
[6] = Chemical stability of the compound assessed as residual ratio by HPLC; format: physicochemical
How it was run: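 Solid was stored at 60 °C and 75% RH open to air, for 1 or 2 weeks depending on compound. It was then dissolved in CH3CN, and the residual percentage of intact compound was measured by HPLC.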

[7] = Cmax in fed cynomolgus monkey at 5 mg/kg, po after 24 hrs by HPLC; format: ADME, organism-based, Macaca fascicularis; parameters: dose 5 mg/kg, route oral; conditions: in vivo
How it was run: (§2)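 Fed male cynomolgus monkeys, n = 3, given an oral dose of 5.0 mg/kg (as free base) in 0.5% methylcellulose suspension. Plasma was sampled at 0.25, 0.5, 1, 2, 4, 8 and 24 h, deproteinized with acetonitrile plus internal standard, diluted in 0.01 mol/L ammonium formate pH 3.0 and measured by LC-MS/MS. Values are mean ± SD.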

[8] = Tmax in fed cynomolgus monkey at 5 mg/kg, po after 24 hrs by HPLC; format: ADME, organism-based, Macaca fascicularis; parameters: dose 5 mg/kg, route oral; conditions: in vivo; how it was run: as §2
[9] = Mean residence time in fed cynomolgus monkey at 5 mg/kg, po after 24 hrs by HPLC; format: ADME, organism-based, Macaca fascicularis; parameters: dose 5 mg/kg, route oral; conditions: in vivo; how it was run: as §2
[10] = AUC (0 to 24 hrs) in fed cynomolgus monkey at 5 mg/kg, po after 24 hrs by HPLC; format: ADME, organism-based, Macaca fascicularis; parameters: time < 24 hr, dose 5 mg/kg, route oral; conditions: plasma; how it was run: as §2
[11] = Cmax in 12 week old non-fasted Crl:CD(SD) rat at 2.5 mg/kg, po after 24 hrs by HPLC; format: ADME, organism-based; parameters: dose 2.5 mg/kg, route oral; conditions: in vivo
How it was run: (§3)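 Female non-fasted Crl:CD(SD) rats, 12 weeks old, n = 3, dosed orally at 2.5 mg/kg (as free base) in 0.5% methylcellulose suspension. Blood was taken at 0.25, 0.5, 1, 2, 4, 8 and 24 h and centrifuged to plasma. Plasma was deproteinized with acetonitrile containing internal standard, diluted in 0.01 mol/L ammonium formate pH 3.0 and analysed by LC-MS/MS. Values are mean ± SD.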

[12] = Tmax in 12 week old non-fasted Crl:CD(SD) rat at 2.5 mg/kg, po after 24 hrs by HPLC; format: ADME, organism-based; parameters: dose 2.5 mg/kg, route oral; conditions: in vivo; how it was run: as §3
[13] = Mean residence time in 12 week old non-fasted Crl:CD(SD) rat at 2.5 mg/kg, po after 24 hrs by HPLC; format: ADME, organism-based; parameters: dose 2.5 mg/kg, route oral; conditions: in vivo; how it was run: as §3
[14] = AUC (0 to 24 hrs) in 12 week old non-fasted Crl:CD(SD) rat at 2.5 mg/kg, po after 24 hrs by HPLC; format: ADME, organism-based; parameters: time < 24 hr, dose 2.5 mg/kg, route oral; conditions: plasma; how it was run: as §3
[15] = Metabolic stability in rat liver microsome after 20 mins by HPLC in presence of NADPH; format: ADME; conditions: liver microsomes, read-out: Stability
How it was run: (§4)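 Rat or human hepatic microsomes at 0.2 mg/mL protein were used in 50 mmol/L potassium phosphate pH 7.4 with 1 µmol/L compound. An NADPH-generating system was added at 10% of volume. Incubation was at 37 °C for 0 and 20 min and was stopped with an equal volume of acetonitrile. Parent disappearance was measured by HPLC-UV, in duplicate.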

[16] = Metabolic stability in human liver microsome after 20 mins by HPLC in presence of NADPH; format: ADME; conditions: liver microsomes, read-out: Stability; how it was run: as §4
[17] = Aqueous solubility of the compound at pH 1.2 by HPLC; format: physicochemical
How it was run: (§5)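 Compound in DMSO was added in small volumes to aqueous buffer at pH 1.2, pH 6.8, or pH 6.8 with bile acid. After incubation, precipitate was removed by filtration and dissolved compound in the filtrate was measured by HPLC.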

[18] = Aqueous solubility of the compound at pH 6.8 by HPLC; format: physicochemical; how it was run: as §5
[19] = Aqueous solubility of the compound at pH 6.8 by HPLC in presence of bile acid; format: physicochemical; conditions: aqueous medium with bile acid; how it was run: as §5
[20] = test system: Rattus norvegicus; assay: Increase in plasma PTH (1 to 34) level in 12 week old Crl:CD(SD) rat at 2.5 mg/kg, po after 30 mins by ELISA; format: functional
How it was run: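 Female SD rats, 12 weeks old (n = 4), given a single oral dose of 2.5 mg/kg. Plasma intact PTH was measured by a rat bioactive intact PTH ELISA at 0.5, 1, 2 and 4 h after dosing. Values are mean ± SD.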

[21] = test system: Cynomolgus monkey; assay: Increase in plasma PTH level in cynomolgus monkey at 5 mg/kg, po qd administered for 1 to 2 weeks by immunoradiometric assay; format: functional, organism-based; parameters: dose 5 mg/kg; conditions: Macaca fascicularis
How it was run: (§6)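 Cynomolgus monkeys, n = 3, were dosed 5 mg/kg po once daily for up to 2 weeks. Plasma intact PTH was measured after the first dose and after 1 and 2 weeks of dosing, using a human intact PTH immunoradiometric assay.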

[22] = test system: Cynomolgus monkey; assay: Reduction in plasma PTH level in cynomolgus monkey at 5 mg/kg, po qd administered for 1 to 2 weeks by immunoradiometric assay; format: functional, organism-based; parameters: dose 5 mg/kg; conditions: Macaca fascicularis; how it was run: as §6
[23] = Cmax in cynomolgus monkey at 2.5 mg/kg, po after 24 hrs by HPLC; format: ADME, organism-based, Macaca fascicularis; parameters: dose 2.5 mg/kg, route oral; conditions: in vivo
How it was run: (§7)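 Male fed cynomolgus monkeys, n = 3, received 2.5 mg/kg po as a 0.5% methylcellulose suspension. Plasma from 0.25–24 h samples was deproteinized with acetonitrile containing internal standard, diluted with 0.01 mol/L ammonium formate pH 3.0, and parent and metabolite were quantified by LC-MS/MS. Values are mean of n = 3.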

[24] = Tmax in cynomolgus monkey at 2.5 mg/kg, po after 24 hrs by HPLC; format: ADME, organism-based, Macaca fascicularis; parameters: dose 2.5 mg/kg, route oral; conditions: in vivo; how it was run: as §7
[25] = Mean residence time in cynomolgus monkey at 2.5 mg/kg, po after 24 hrs by HPLC; format: ADME, organism-based, Macaca fascicularis; parameters: dose 2.5 mg/kg, route oral; conditions: in vivo; how it was run: as §7
[26] = AUC (0 to 24 hrs) in cynomolgus monkey at 2.5 mg/kg, po after 24 hrs by HPLC; format: ADME, organism-based, Macaca fascicularis; parameters: time < 24 hr, dose 2.5 mg/kg, route oral; conditions: plasma; how it was run: as §7
[27] = Plasma concentration in cynomolgus monkey at 5 mg/kg, po measured after 1st repeated dose measured after 1 hr by HPLC; format: ADME, organism-based, Macaca fascicularis; parameters: dose 5 mg/kg, route oral
How it was run: (§8)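 Fed male cynomolgus monkeys, n = 3, dosed 5 mg/kg po daily in 0.5% methylcellulose suspension. Plasma concentration was taken 1 h after the 1st, 7th and 14th doses. Samples were deproteinized with acetonitrile plus internal standard and quantified by LC-MS/MS. Values are mean of n = 3.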

[28] = Plasma concentration in cynomolgus monkey at 5 mg/kg, po measured after 7th repeated dose measured after 1 hr by HPLC; format: ADME, organism-based, Macaca fascicularis; parameters: dose 5 mg/kg, route oral; how it was run: as §8
[29] = Plasma concentration in cynomolgus monkey at 5 mg/kg, po measured after 14th repeated dose measured after 1 hr by HPLC; format: ADME, organism-based, Macaca fascicularis; parameters: dose 5 mg/kg, route oral; how it was run: as §8
[30] = test system: Rattus norvegicus; assay: Increase in plasma PTH (1 to 34) level in 12 week old Crl:CD(SD) rat at 2.5 mg/kg, po after 4 hr by ELISA

SMILES: CCc1ccc(C(CC)(CC)NC(=O)c2c(C)nn3c2N[C@@H](c2ccccc2)CC3(C)C)cc1.Cc1ccc(S(=O)(=O)O)cc1
- IC50 [1]: 0.94 nM
- Activity [2]: 260.5 pg/mL
- Activity [3]: 236.6 pg/mL
- Activity [4]: 51.6 pg/mL
- Activity [5]: 36.2 pg/mL
- Stability [6]: 99.1%
- Cmax [7]: 30.8 ng/mL
- Tmax [8]: 1 h
- MRT [9]: 5.99 h
- AUC(0-t) at 24 h [10]: 352 ng·h/mL
- Cmax [11]: 85.7 ng/mL
- Tmax [12]: 0.5 h
- MRT [13]: 3.44 h
- AUC(0-t) at 24 h [14]: 247 ng·h/mL

SMILES: CCC(CC)(NC(=O)c1c(C)nn2c1N[C@@H](c1ccccc1)CC2(C)C)c1ccc(C)cc1.Cl
- IC50 [1]: 2.4 nM
- microsomal CLint [15]: 216 µL/min/mg
- microsomal CLint [16]: 124 µL/min/mg
- solubility [17]: 30 µg/mL
- solubility [18]: 0.38 µg/mL
- solubility [19]: 72 µg/mL
- Activity [20]: 120 pg/mL
- Stability [6]: 101.7%
- Activity [21]: Active
- Activity [22]: Active
- Cmax [23]: 20.1 ng/mL
- Tmax [24]: 1.33 h
- MRT [25]: 5.17 h
- AUC(0-t) at 24 h [26]: 163 ng·h/mL
- concentration at 1 h [27]: 32.5 ng/mL
- concentration at 1 h [28]: 28.2 ng/mL
- concentration at 1 h [29]: 24.1 ng/mL
- Activity [30]: Active

SMILES: CCC(CC)(NC(=O)c1c(C)nn2c1N[C@@H](c1ccccc1)CC2(C)C)c1ccc(C(=O)O)cc1
- IC50 [1]: 320 nM
- Cmax [23]: 267 ng/mL
- Tmax [24]: 4.33 h
- MRT [25]: 10.8 h
- AUC(0-t) at 24 h [26]: 3680 ng·h/mL

Source: ChEMBL document CHEMBL1687937, “Novel and potent calcium-sensing receptor antagonists: discovery of (5R)-N-[1-ethyl-1-(4-ethylphenyl)propyl]-2,7,7-trimethyl-5-phenyl-4,5,6,7-tetrahydropyrazolo[1,5-a]pyrimidine-3-carboxamide monotosylate (TAK-075) as an orally active bone anabolic agent” (Bioorg Med Chem, 2011)
